How the values were obtained:
Oxytocin receptor = molecular target: T1, Oxytocin receptor (Homo sapiens, UniProt P30559); assay: Displacement of [3H]oxytocin from human Oxytocin receptor
T1 sequence (P30559 whole entry): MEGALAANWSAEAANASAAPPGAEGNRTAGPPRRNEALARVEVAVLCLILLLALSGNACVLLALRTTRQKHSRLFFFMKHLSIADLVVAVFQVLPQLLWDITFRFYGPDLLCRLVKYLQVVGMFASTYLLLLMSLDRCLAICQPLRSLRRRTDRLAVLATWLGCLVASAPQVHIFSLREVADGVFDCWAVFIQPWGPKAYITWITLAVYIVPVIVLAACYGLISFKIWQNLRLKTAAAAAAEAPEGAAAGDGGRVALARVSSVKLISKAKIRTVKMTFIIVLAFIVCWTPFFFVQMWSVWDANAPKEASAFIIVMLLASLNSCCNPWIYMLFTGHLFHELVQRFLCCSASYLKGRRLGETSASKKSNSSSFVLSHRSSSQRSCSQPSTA

[1] = Lipophilicity of the compound measured as CHI LogD by HPLC; type: physicochemical
[2] = Half life in rat; type: ADME; settings: in vivo
Plasma clearance in rat = settings: in vivo
[3] = Bioavailability in rat; type: ADME, organism-based; settings: in vivo
[4] = Per oral administration of 5 mg/Kg of dose required for measuring Area under concentration of curve in rat; type: ADME; settings: in vivo
Method in brief: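 Rats (n=2) received 5 mg/kg in 5% DMSO/95% PEG400. Plasma exposure is reported as AUC in h ng mL−1.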

[5] = Volume of distribution in rat; type: ADME, organism-based; settings: in vivo, read-out: Vdss
Vasopressin V1a receptor = Vasopressin V1a receptor (Homo sapiens, UniProt P37288); assay: Displacement of [3H]vasopressin from human V1a vasopressin receptor
[6] = Per oral administration of 0.6 mg/Kg of dose required for measuring Area under concentration of curve in dog; settings: in vivo
Vasopressin V1b receptor = molecular target: T2, Vasopressin V1b receptor (Homo sapiens, UniProt P47901); assay: Displacement of [3H]vasopressin from human V1b vasopressin receptor
T2 sequence (P47901 whole entry): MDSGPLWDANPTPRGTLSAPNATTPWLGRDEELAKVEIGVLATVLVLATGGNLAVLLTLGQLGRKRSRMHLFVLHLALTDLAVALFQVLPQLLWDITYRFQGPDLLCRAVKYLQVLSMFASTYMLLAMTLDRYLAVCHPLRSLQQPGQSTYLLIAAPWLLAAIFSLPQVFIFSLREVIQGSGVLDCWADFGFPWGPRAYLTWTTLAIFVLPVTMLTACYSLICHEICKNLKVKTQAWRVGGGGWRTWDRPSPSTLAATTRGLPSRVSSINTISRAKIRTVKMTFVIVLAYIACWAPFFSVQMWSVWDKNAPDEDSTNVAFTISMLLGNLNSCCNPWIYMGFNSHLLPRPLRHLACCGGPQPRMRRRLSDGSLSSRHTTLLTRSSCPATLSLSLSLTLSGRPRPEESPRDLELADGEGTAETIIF

Vasopressin V2 receptor = Vasopressin V2 receptor (Homo sapiens, UniProt P30518); assay: Displacement of [3H]oxytocin from human V2 vasopressin receptor
[7] = Volume of distribution in dog; type: ADME, organism-based, Canis lupus familiaris; settings: in vivo, read-out: Vdss
[8] = Bioavailability in dog; type: ADME, organism-based, Canis lupus familiaris; settings: in vivo
Plasma clearance in dog = settings: in vivo
[9] = Per oral administration of 5 mg/Kg of dose required for measuring Area under concentration of curve in dog; type: ADME, Canis lupus familiaris; settings: in vivo
[10] = Per oral administration of 0.6 mg/Kg of dose required for measuring Area under concentration of curve in dog; type: ADME, Canis lupus familiaris; settings: in vivo
Method in brief: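 Dogs (n=1) received 0.6 mg/kg in either 5% DMSO/95% PEG400 or 5% DMSO/95% labrafil. Exposure is given as plasma AUC in h ng mL−1.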

Sequence of Vasopressin V1a receptor (P37288 whole entry): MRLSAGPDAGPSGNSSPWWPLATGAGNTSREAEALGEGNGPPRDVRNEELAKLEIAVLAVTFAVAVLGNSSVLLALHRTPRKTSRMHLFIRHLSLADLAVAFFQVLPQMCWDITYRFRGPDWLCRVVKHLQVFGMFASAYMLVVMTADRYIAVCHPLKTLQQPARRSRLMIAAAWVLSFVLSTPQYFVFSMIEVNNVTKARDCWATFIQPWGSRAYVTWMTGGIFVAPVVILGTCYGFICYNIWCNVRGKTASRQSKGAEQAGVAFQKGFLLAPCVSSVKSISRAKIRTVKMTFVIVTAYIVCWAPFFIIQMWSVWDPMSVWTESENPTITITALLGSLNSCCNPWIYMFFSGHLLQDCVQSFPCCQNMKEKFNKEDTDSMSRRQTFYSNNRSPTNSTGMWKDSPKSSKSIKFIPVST
Sequence of Vasopressin V2 receptor (P30518 whole entry): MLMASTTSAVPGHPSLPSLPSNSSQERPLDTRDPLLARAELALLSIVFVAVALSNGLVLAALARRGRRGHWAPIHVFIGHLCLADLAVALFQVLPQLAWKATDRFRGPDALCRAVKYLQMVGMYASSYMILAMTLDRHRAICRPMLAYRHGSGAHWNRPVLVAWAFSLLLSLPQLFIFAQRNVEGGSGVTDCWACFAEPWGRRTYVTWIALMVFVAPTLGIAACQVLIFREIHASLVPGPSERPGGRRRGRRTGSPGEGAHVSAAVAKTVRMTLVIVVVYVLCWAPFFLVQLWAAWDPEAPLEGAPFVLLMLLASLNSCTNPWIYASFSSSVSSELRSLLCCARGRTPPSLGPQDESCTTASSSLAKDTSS

| Structure (SMILES) | Ki (Oxytocin receptor) [nM] | chromatographic logD [1] | AUC [4] [ng·h/mL] | further results |
| --- | --- | --- | --- | --- |
| CC(C)C[C@@H]1C(=O)N[C@H](C2Cc3ccccc3C2)C(=O)N1[C@@H](C(=O)NC(C)(C)C)c1ccc(N2CCN(C)CC2)cc1 | 25.1 |  |  |  |
| C=CCN1C(=O)[C@@H](CC(C)C)N([C@@H](C(=O)NC(C)C)c2ccccc2)C(=O)[C@H]1C1Cc2ccccc2C1 | 63.1 |  |  |  |
| CC(C)C[C@@H]1C(=O)N[C@H](C2Cc3ccccc3C2)C(=O)N1[C@@H](C(=O)NC(C)(C)C)c1cccc(N2CCN(C)CC2)c1 | 158 |  |  |  |
| CC(C)C[C@@H]1CN[C@H](C2Cc3ccccc3C2)C(=O)N1[C@@H](C(=O)NC(C)C)c1ccccc1 | 316 |  |  |  |
| CC(C)C[C@@H]1C(=O)N[C@H](C2Cc3ccccc3C2)C(=O)N1[C@H](C(=O)NC(C)C)c1ccc(S(C)(=O)=O)cc1 | 100 |  |  |  |
| CC(C)C[C@@H]1C(=O)N[C@H](C2Cc3ccccc3C2)C(=O)N1[C@H](C(=O)NC(C)C)c1ccc(N(C)C)cc1 | 25.1 |  |  |  |
| CC(C)C[C@@H]1C(=O)N[C@H](C2Cc3ccccc3C2)C(=O)N1[C@@H](C(=O)NC(C)C)c1ccc(C(N)=O)cc1 | 31.6 | 1.8 | 44 |  |
| CC(C)C[C@@H]1C(=O)N[C@H](C2Cc3ccccc3C2)C(=O)N1[C@H](C(=O)NC(C)(C)C)c1ccccc1 | 79.4 |  |  |  |
| Cc1ccc([C@@H](C(=O)NC(C)C)N2C(=O)[C@@H](C3Cc4ccccc4C3)NC(=O)[C@H]2CC(C)C)cc1 | 50.1 |  |  |  |
| CC(=O)Nc1ccc([C@@H](C(=O)NC(C)C)N2C(=O)[C@@H](C3Cc4ccccc4C3)NC(=O)[C@H]2CC(C)C)cc1 | 126 |  |  |  |
| CC(C)C[C@@H]1C(=O)N[C@H](C2Cc3ccccc3C2)C(=O)N1[C@H](C(=O)NC(C)(C)C)c1ccc(OC(F)(F)F)cc1 | 158 |  |  |  |
| COc1ccc([C@@H](C(=O)NC(C)(C)C)N2C(=O)[C@@H](C3Cc4ccccc4C3)NC(=O)[C@H]2CC(C)C)cc1 | 39.8 |  |  |  |
| CC(C)C[C@@H]1C(=O)N[C@H](C2Cc3ccccc3C2)C(=O)N1[C@H](C(=O)NC(C)(C)C)c1ccc(Cl)cc1 | 158 |  |  |  |
| CC(C)C[C@@H]1C(=O)N[C@H](C2Cc3ccccc3C2)C(=O)N1[C@H](C(=O)NC(C)C)c1ccc(C(N)=O)cc1 | 158 |  |  |  |
| CC(C)C[C@@H]1C(=O)N[C@H](C2Cc3ccccc3C2)C(=O)N1[C@H](C(=O)NC(C)C)c1ccc(F)cc1 | 100 |  |  |  |
| CC(C)C[C@@H]1C(=O)N[C@H](C2Cc3ccccc3C2)C(=O)N1[C@H](C(=O)NC(C)C)c1ccccc1 | 50.1 |  |  |  |
| CC(C)C[C@@H]1C(=O)N[C@H](C2Cc3ccccc3C2)C(=O)N1[C@H](C(=O)NC(C)C)c1ccc(C(F)(F)F)cc1 | 79.4 |  |  |  |
| CC(C)C[C@@H]1C(=O)N[C@H](C2Cc3ccccc3C2)C(=O)N1[C@@H](C(=O)NC(C)C)c1ccc(F)cc1F |  |  |  | Ki (Vasopressin V1a receptor): > 6310 nM; Ki (Vasopressin V1b receptor): > 6310 nM; AUC [9]: 121 ng·h/mL; Ki (Vasopressin V2 receptor): 631 nM; Vd [7]: 1.2 L/kg; AUC [10]: 291 ng·h/mL; F [8]: 33%; CL (Plasma clearance in dog): 11 mL/min/kg |

Second part, led by results:

| Ki (Oxytocin receptor) [nM] | chromatographic logD [1] | AUC [4] [ng·h/mL] | Structure (SMILES) | further results |
| --- | --- | --- | --- | --- |
| 3.98 |  |  | CC(C)C[C@@H]1C(=O)N[C@H](C2Cc3ccccc3C2)C(=O)N1[C@@H](C(=O)N(C)C(C)C)c1ccccc1 |  |
| 10 | 2.4 | 60 | CC(C)C[C@@H]1C(=O)N[C@H](C2Cc3ccccc3C2)C(=O)N1[C@@H](C(=O)NC(C)C)c1ccc(S(C)(=O)=O)cc1 | half-life [2]: 90 min; CL (Plasma clearance in rat): 21 mL/min/kg; bioavailability [3]: 3%; Vd [5]: 0.7 L/kg |
| 6.31 |  |  | CC(=O)Nc1cccc([C@H](C(=O)NC(C)(C)C)N2C(=O)[C@@H](C3Cc4ccccc4C3)NC(=O)[C@H]2CC(C)C)c1 |  |
| 3.98 | 3.2 | 114 | CC(C)C[C@@H]1C(=O)N[C@H](C2Cc3ccccc3C2)C(=O)N1[C@@H](C(=O)NC(C)C)c1ccccc1 | half-life [2]: 60 min; CL (Plasma clearance in rat): 29 mL/min/kg; bioavailability [3]: 5%; Vd [5]: 0.8 L/kg |
| 5.01 | 4.1 | 85 | CC(C)C[C@@H]1C(=O)N[C@H](C2Cc3ccccc3C2)C(=O)N1[C@@H](C(=O)NC(C)(C)C)c1ccc(OC(F)(F)F)cc1 |  |
| 3.98 | 3.5 |  | Cc1ccc([C@H](C(=O)NC(C)C)N2C(=O)[C@@H](C3Cc4ccccc4C3)NC(=O)[C@H]2CC(C)C)cc1 | half-life [2]: 36 min; CL (Plasma clearance in rat): 37 mL/min/kg; Vd [5]: 0.6 L/kg |
| 2.51 | 3.4 | 101 | COc1ccc([C@H](C(=O)NC(C)(C)C)N2C(=O)[C@@H](C3Cc4ccccc4C3)NC(=O)[C@H]2CC(C)C)cc1 |  |
| 1.58 |  |  | CC(=O)Nc1ccc([C@H](C(=O)NC(C)C)N2C(=O)[C@@H](C3Cc4ccccc4C3)NC(=O)[C@H]2CC(C)C)cc1 |  |
| 2.51 | 4 | 95 | CC(C)C[C@@H]1C(=O)N[C@H](C2Cc3ccccc3C2)C(=O)N1[C@@H](C(=O)NC(C)(C)C)c1ccc(Cl)cc1 | half-life [2]: 42 min; CL (Plasma clearance in rat): 43 mL/min/kg; bioavailability [3]: 2%; Vd [5]: 0.4 L/kg |
| 2 | 2.4 | 59 | CC(=O)Nc1ccc([C@H](C(=O)NC(C)(C)C)N2C(=O)[C@@H](C3Cc4ccccc4C3)NC(=O)[C@H]2CC(C)C)cc1 |  |
| 5.01 |  |  | CC(C)C[C@@H]1C(=O)N[C@H](C2Cc3ccccc3C2)C(=O)N1[C@@H](C(=O)NC(C)(C)C)c1ccccc1 |  |
| 3.98 | 3.2 | 421 | CC(C)C[C@@H]1C(=O)N[C@H](C2Cc3ccccc3C2)C(=O)N1[C@@H](C(=O)NC(C)C)c1ccc(F)cc1 | Ki (Vasopressin V1a receptor): > 6310 nM; AUC [6]: 259 ng·h/mL; Ki (Vasopressin V1b receptor): > 6310 nM; half-life [2]: 54 min; CL (Plasma clearance in rat): 23 mL/min/kg; bioavailability [3]: 13%; Ki (Vasopressin V2 receptor): > 1260 nM; Vd [7]: 0.8 L/kg; bioavailability [8]: 13%; CL (Plasma clearance in dog): 5 mL/min/kg; Vd [5]: 0.8 L/kg |
| 2 |  |  | c1ccc2c(c1)CNCO2 |  |
| 5.01 | 3.7 | 280 | CC(C)C[C@@H]1C(=O)N[C@H](C2Cc3ccccc3C2)C(=O)N1[C@@H](C(=O)NC(C)C)c1ccc(C(F)(F)F)cc1 |  |
| 3.16 | 3.4 | 287 | CC(C)C[C@@H]1C(=O)N[C@H](C2Cc3ccccc3C2)C(=O)N1[C@@H](C(=O)NC(C)C)c1ccc(N(C)C)cc1 | Ki (Vasopressin V1a receptor): > 39800 nM; AUC [6]: 335 ng·h/mL; Ki (Vasopressin V1b receptor): > 50100 nM; half-life [2]: 72 min; CL (Plasma clearance in rat): 48 mL/min/kg; bioavailability [3]: 5%; Ki (Vasopressin V2 receptor): > 79400 nM; Vd [7]: 1.7 L/kg; bioavailability [8]: 50%; CL (Plasma clearance in dog): 15 mL/min/kg; Vd [5]: 2.3 L/kg |

Reference: ChEMBL document CHEMBL1140377, “2,5-diketopiperazines as potent, selective, and orally bioavailable oxytocin antagonists. 2. Synthesis, chirality, and pharmacokinetics” (J Med Chem, 2005)
